What was measured:
[1] = tested on: Escherichia coli; test: Activity of Escherichia coli XL1-Blue wild-type IMP-1 beta-lactamase by spectrophotometer
[2] = tested on: Escherichia coli; test: Activity of Escherichia coli XL1-Blue VIM-2 A64W mutant beta-lactamase by spectrophotometer
In short: (§1)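 Mutant enzyme expressed in E. coli BL21(DE3) in autoinducing ZYP-5052 medium. Purified by anion exchange at pH 7.2, then high-resolution anion exchange at pH 9.2, plus gel filtration in 50 mM HEPES-50 μM ZnSO4 pH 7.5 where needed. Identity confirmed by tryptic peptide mass fingerprint. Steady-state kinetics on β-lactam substrates were run under the conditions used for wild-type VIM-2.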

[3] = tested on: Escherichia coli; test: Ratio of Kcat to Km for Escherichia coli XL1-Blue VIM-2 A64W mutant beta-lactamase by spectrophotometer; in short: as §1
[4] = tested on: Escherichia coli; test: Ratio of Kcat to Km for Escherichia coli XL1-Blue wild-type IMP-1 beta-lactamase by spectrophotometer
[5] = tested on: Escherichia coli; test: Activity of Escherichia coli XL1-Blue IMP-1 W64A mutant beta-lactamase by spectrophotometer
[6] = tested on: Escherichia coli; test: Ratio of Kcat to Km for Escherichia coli XL1-Blue IMP-1 W64A mutant beta-lactamase by spectrophotometer
[7] = tested on: CO/N=C(\C(=O)N[C@@H]1C(=O)N2C(C(=O)[O-])=C(C[N+]3(C)CCCC3)CS[C@H]12)c1csc(N)n1; test: (§2) Ratio of Kcat to Km for Escherichia coli BL21(DE3) VIM-2 W87A mutant beta-lactamase by spectrophotometer
[8] = tested on: C[C@@H](O)[C@H]1C(=O)N2C(C(=O)O)=C(SCCNC=N)C[C@H]12; test: as §2
[9] = tested on: CO/N=C(\C(=O)N[C@@H]1C(=O)N2C(C(=O)[O-])=C(C[N+]3(C)CCCC3)CS[C@H]12)c1csc(N)n1; test: (§3) Activity of Escherichia coli BL21(DE3) VIM-2 W87A mutant beta-lactamase by spectrophotometer
[10] = tested on: C[C@@H](O)[C@H]1C(=O)N2C(C(=O)O)=C(SCCNC=N)C[C@H]12; test: as §3
[11] = target: Metallo-beta-lactamase (Escherichia coli) (UniProt Q5U7L7); test: (§4) Activity of beta-lactamase VIM-2 in Escherichia coli XL1-Blue isolated from […] grown culture
[12] = target: Metallo-beta-lactamase (Escherichia coli) (UniProt Q5U7L7); test: as §4; remark: listed apart in the source
[13] = target: Metallo-beta-lactamase (Escherichia coli) (UniProt Q5U7L7); test: Activity of beta-lactamase VIM-2 in Escherichia coli XL1-Blue isolated from 1.2 hrs grown culture
In short: (§5)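 Imipenem-hydrolyzing activity in crude cell extracts of E. coli XL-1 carrying pLBII-VIM-2 or pLBII-VIM-2-W87F. Read spectrophotometrically with 150 μM imipenem in 10 mM HEPES (pH 7.5) plus 50 μM ZnSO4. Activity normalized to culture density (A600). Means of three independent measurements.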

[14] = tested on: Metallo-beta-lactamase (Escherichia coli), Q5U7L7 [W87F]; test: Activity of beta-lactamase VIM-2 W87F mutant expressed in Escherichia coli XL1-Blue isolated from 3.3 hrs grown culture
In short: (§6)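 E. coli XL-1 carrying pLBII-VIM-2 (wild-type or W87F) was grown and sampled at the stated times, with cell density read as A600. Imipenem hydrolysis in crude cell extracts was read spectrophotometrically in 10 mM HEPES pH 7.5 with 50 μM ZnSO4 and 150 μM imipenem. Activity was normalized to cell density. Values are means of three independent measurements.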

[15] = target: Metallo-beta-lactamase (Escherichia coli) (UniProt Q5U7L7); test: Activity of beta-lactamase VIM-2 in Escherichia coli XL1-Blue isolated from 3.8 hrs grown culture; in short: as §6
[16] = tested on: Metallo-beta-lactamase (Escherichia coli), Q5U7L7 [W87F]; test: (§7) Activity of beta-lactamase VIM-2 W87F mutant expressed in Escherichia coli XL1-Blue isolated from […] grown culture
[17] = target: Metallo-beta-lactamase (Escherichia coli) (UniProt Q5U7L7); test: Activity of beta-lactamase VIM-2 in Escherichia coli XL1-Blue isolated from 6 hrs grown culture; in short: as §6
[18] = target: Metallo-beta-lactamase (Escherichia coli) (UniProt Q5U7L7); test: Activity of beta-lactamase VIM-2 in Escherichia coli XL1-Blue isolated from 0.5 hrs grown culture; in short: as §6
[19] = tested on: Metallo-beta-lactamase (Escherichia coli), Q5U7L7 [W87F]; test: Activity of beta-lactamase VIM-2 W87F mutant expressed in Escherichia coli XL1-Blue isolated from 3.8 hrs grown culture; in short: as §6
[20] = tested on: Metallo-beta-lactamase (Escherichia coli), Q5U7L7 [W87F]; test: as §7; remark: listed apart in the source
[21] = tested on: Metallo-beta-lactamase (Escherichia coli), Q5U7L7 [W87F]; test: as §7; remark: listed apart in the source
[22] = tested on: Metallo-beta-lactamase (Escherichia coli), Q5U7L7 [W87F]; test: Activity of beta-lactamase VIM-2 W87F mutant expressed in Escherichia coli XL1-Blue isolated from 5.0 hrs grown culture; in short: as §6
[23] = tested on: Metallo-beta-lactamase (Escherichia coli), Q5U7L7 [W87F]; test: Activity of beta-lactamase VIM-2 W87F mutant expressed in Escherichia coli XL1-Blue isolated from 4.3 hrs grown culture; in short: as §5
[24] = target: Metallo-beta-lactamase (Escherichia coli) (UniProt Q5U7L7); test: Activity of beta-lactamase VIM-2 in Escherichia coli XL1-Blue isolated from 5 hrs grown culture; in short: as §6
[25] = target: Metallo-beta-lactamase (Escherichia coli) (UniProt Q5U7L7); test: Activity of beta-lactamase VIM-2 in Escherichia coli XL1-Blue isolated from 3.3 hrs grown culture; in short: as §6
[26] = target: Metallo-beta-lactamase (Escherichia coli) (UniProt Q5U7L7); test: as §4; remark: listed apart in the source
[27] = tested on: Metallo-beta-lactamase (Escherichia coli), Q5U7L7 [W87F]; test: Activity of beta-lactamase VIM-2 W87F mutant expressed in Escherichia coli XL1-Blue isolated from 0.5 hrs grown culture; in short: as §6
[28] = target: Metallo-beta-lactamase (Escherichia coli) (UniProt Q5U7L7); test: Activity of beta-lactamase VIM-2 in Escherichia coli XL1-Blue isolated from 4.3 hrs grown culture; in short: as §5
[29] = tested on: Metallo-beta-lactamase (Escherichia coli), Q5U7L7 [W87F]; test: Activity of beta-lactamase VIM-2 W87F mutant expressed in Escherichia coli XL1-Blue isolated from 6.0 hrs grown culture; in short: as §6
[30] = tested on: Metallo-beta-lactamase (Escherichia coli), Q5U7L7 [W87F]; test: Activity of beta-lactamase VIM-2 W87F mutant expressed in Escherichia coli XL1-Blue isolated from 1.2 hrs grown culture; in short: as §5

O=C(Cc1cccs1)N[C@@H]1C(=O)N2C(C(=O)O)=C(/C=C/c3ccc([N+](=O)[O-])cc3[N+](=O)[O-])CS[C@H]12
Km [1]: 8.2 µM | kcat [1]: 130 s⁻¹ | Km [2]: 10 µM | kcat [2]: 270 s⁻¹ | kcat/Km [3]: 2.7e+07 M⁻¹ s⁻¹ | kcat/Km [4]: 1.4e+07 M⁻¹ s⁻¹ | Km [5]: 160 µM | kcat [5]: 700 s⁻¹ | kcat/Km [6]: 4.3e+06 M⁻¹ s⁻¹

Metallo-beta-lactamase (Escherichia coli) (from UniProt Q5U7L7) W87A
kcat/Km [7]: 12000 M⁻¹ s⁻¹ | kcat/Km [8]: 5.4e+06 M⁻¹ s⁻¹ | Km [9]: > 350 µM | kcat [9]: > 4.5 s⁻¹ | Km [10]: 22 µM | kcat [10]: 119 s⁻¹

CO/N=C(\C(=O)N[C@@H]1C(=O)N2C(C(=O)[O-])=C(C[N+]3(C)CCCC3)CS[C@H]12)c1csc(N)n1
Km [1]: 11 µM | kcat [1]: 7 s⁻¹ | Km [2]: > 400 µM | kcat [2]: > 50 s⁻¹ | kcat/Km [3]: 120000 M⁻¹ s⁻¹ | kcat/Km [4]: 660000 M⁻¹ s⁻¹

CO[C@@]1(NC(=O)Cc2cccs2)C(=O)N2C(C(=O)O)=C(COC(N)=O)CS[C@@H]21
Km [1]: 3 µM | kcat [1]: 9 s⁻¹ | kcat/Km [4]: 3e+06 M⁻¹ s⁻¹ | Km [5]: 45 µM | kcat [5]: 40 s⁻¹ | kcat/Km [6]: 900000 M⁻¹ s⁻¹

C[C@@H](O)[C@H]1C(=O)N2C(C(=O)O)=C(SCCNC=N)C[C@H]12
Activity [11]: 110 nmol/mL/min | Activity [12]: 30 nmol/mL/min | Activity [13]: < 2.7 nmol/mL/min | Activity [14]: < 2.7 nmol/mL/min | Activity [15]: 240 nmol/mL/min | Activity [16]: < 2.7 nmol/mL/min | Activity [17]: 380 nmol/mL/min | Activity [18]: < 2.7 nmol/mL/min | Activity [19]: 4.7 nmol/mL/min | Km [1]: 25 µM | kcat [1]: 68 s⁻¹ | Activity [20]: < 2.7 nmol/mL/min | Activity [21]: < 2.7 nmol/mL/min | Activity [22]: 7.9 nmol/mL/min | Km [2]: 21 µM | kcat [2]: 60 s⁻¹ | Activity [23]: 4.7 nmol/mL/min | Activity [24]: 330 nmol/mL/min | Activity [25]: 170 nmol/mL/min | kcat/Km [3]: 2.9e+06 M⁻¹ s⁻¹ | Activity [26]: 39 nmol/mL/min | Activity [27]: < 2.7 nmol/mL/min | kcat/Km [4]: 2.7e+06 M⁻¹ s⁻¹ | Km [5]: 120 µM | kcat [5]: 67 s⁻¹ | kcat/Km [6]: 550000 M⁻¹ s⁻¹ | Activity [28]: 270 nmol/mL/min | Activity [29]: 9.5 nmol/mL/min | Activity [30]: < 2.7 nmol/mL/min
